The record followed here is ChEMBL document CHEMBL1821587, “Synthesis, antibacterial activities and molecular docking studies of Schiff bases derived from N-(2/4-benzaldehyde-amino) phenyl-N'-phenyl-thiourea” (Bioorg Med Chem, 2011).

In brackets after ≈: the same amount, converted by molar mass.

The test system of one data set is Staphylococcus aureus. The data set can be described thus: Antibacterial activity against Staphylococcus aureus ATCC 6538 after 24 hrs by MTT assay. The format is functional. The conditions noted are these: ATCC 6538, 24 h. The essentials: (§1)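 MICs by broth microdilution in Mueller-Hinton medium. Compounds were taken from a 100 μg/mL DMSO stock into sterile medium and serially diluted. Inoculum about 10⁵ cfu/mL, incubated 37 °C for 24 h, and MIC read visually. MTT (2 mg/mL in PBS pH 7.4) was then added for 4–5 h at room temperature, dye extracted with acidified isopropanol for 12 h, OD read at 550 nm.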

Another data set concerns Bacillus subtilis. The data set can be described thus: Antibacterial activity against Bacillus subtilis ATCC 6633 after 24 hrs by MTT assay. The following applies: ATCC 6633, 24 h. The format is functional. In short, it runs like this:
as §1
(Tetrazolium dyes change colour on reduction, which living cells bring about.)

In another data set the test system is Escherichia coli. Kind of data set: Antibacterial activity against Escherichia coli ATCC 35218 after 24 hrs by MTT assay. The format is functional. The following applies: ATCC 35218, 24 h. In short, it runs like this: as §1
The test system of another data set is Pseudomonas aeruginosa. The data set can be described thus: Antibacterial activity against Pseudomonas aeruginosa ATCC 13525 after 24 hrs by MTT assay. The conditions noted are these: ATCC 13525, 24 h. The class given is functional. The essentials: as §1
Data set [1] in a line: Inhibition of Escherichia coli N-terminal His-tagged FabH expressed in Escherichia coli BL21(DE3) using [3H]-acetyl-CoA after 25 mins by liquid scintillation counting. In short, it runs like this: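 His-tagged E. coli FabH was expressed with IPTG induction, purified on Ni-NTA and stored in Tris pH 7.6 with DTT and glycerol. Assay in 20 mM sodium phosphate pH 7.0 with 0.5 mM DTT, 0.25 mM MgCl₂, […] ACPS-converted holo-ACP and 1 nM FabH. Started with 25 μM acetyl-CoA plus [³H]acetyl-CoA, run 25 min, stopped with TCA; pellet counted by scintillation. Inhibitors added in DMSO (final ≤2%) for IC50.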

Data set [2] is described as follows: Toxicity in RBC assessed as hemolysis. The class given is cell-based. The conditions noted are these: erythrocyte.

The term MIC denotes the lowest concentration found to suppress growth. Low readings indicate a more susceptible organism, high ones a less susceptible organism. In the case of `S=C(Nc1ccccc1)Nc1ccccc1/N=C/c1ccc(Cl)cc1`, the MIC with Staphylococcus aureus, against Bacillus subtilis, with Escherichia coli and in the data set on Pseudomonas aeruginosa was more than 100 µg/mL in each case.

Turning to `COc1ccc(/C=N/c2ccccc2NC(=S)Nc2ccccc2)cc1`, the minimum inhibitory concentration (MIC) against Staphylococcus aureus, with Bacillus subtilis, against Escherichia coli and against Pseudomonas aeruginosa was more than 100 µg/mL each time.

For the compound `Oc1ccccc1/C=N/c1ccccc1NC(=S)Nc1ccccc1`, the MIC in the data set with Staphylococcus aureus, against Bacillus subtilis, in the data set with Escherichia coli and in the data set on Pseudomonas aeruginosa was more than 100 µg/mL throughout.

On to `Oc1c(Br)cc(Br)cc1/C=N/c1ccccc1NC(=S)Nc1ccccc1`, for which the MIC in the data set on Staphylococcus aureus, in the data set with Bacillus subtilis, with Escherichia coli and with Pseudomonas aeruginosa was more than 100 µg/mL each time.

What is called IC50 is the concentration that gives 50% inhibition. As for `Cc1ccc(/C=N/c2ccc(NC(=S)Nc3ccccc3)cc2)cc1`, the MIC was determined as 25 µg/mL (≈ 72.4 µM) against Staphylococcus aureus, 25 µg/mL (≈ 72.4 µM) in the data set with Bacillus subtilis, 12.5 µg/mL (≈ 36.2 µM) against Escherichia coli and 25 µg/mL (≈ 72.4 µM) against Pseudomonas aeruginosa. Further, the IC50 in data set [1] amounted to 25.9 µM. Moreover, the MHC in data set [2] is more than 10000 µg/mL.

Consider `S=C(Nc1ccccc1)Nc1ccc(/N=C/c2ccc(OCc3ccccc3)cc2)cc1`, for which the minimal inhibitory concentration (MIC) against Staphylococcus aureus came to 3.13 µg/mL (≈ 7.15 µM); in the data set with Bacillus subtilis, 6.25 µg/mL (≈ 14.3 µM); against Escherichia coli, 1.56 µg/mL (≈ 3.57 µM); in the data set with Pseudomonas aeruginosa, 3.13 µg/mL (≈ 7.15 µM). In data set [1], this compound had an IC50 of 4.3 µM. Also, in data set [2], the MHC is more than 10000 µg/mL.

For `S=C(Nc1ccccc1)Nc1ccccc1/N=C/c1ccc(Br)cc1`, the MIC in the data set on Staphylococcus aureus is more than 100 µg/mL; with Bacillus subtilis, 50 µg/mL (≈ 122 µM); in the data set on Escherichia coli it was more than 100 µg/mL; in the data set on Pseudomonas aeruginosa, more than 100 µg/mL.

As to `Oc1ccc(Br)cc1/C=N/c1ccc(NC(=S)Nc2ccccc2)cc1`, the MIC in the data set on Staphylococcus aureus was determined as 50 µg/mL (≈ 117 µM); with Bacillus subtilis, 50 µg/mL (≈ 117 µM); against Escherichia coli, 25 µg/mL (≈ 58.6 µM); in the data set on Pseudomonas aeruginosa it was 25 µg/mL (≈ 58.6 µM). For the same compound, the IC50 in data set [1] came to 39 µM. Moreover, the MHC in data set [2] was more than 10000 µg/mL.

With `Fc1ccccc1/C=N/c1ccc(NC(=S)Nc2ccccc2)cc1`, the MIC in the data set on Staphylococcus aureus, against Bacillus subtilis, in the data set on Escherichia coli and against Pseudomonas aeruginosa was more than 100 µg/mL in each case.

`S=C(Nc1ccccc1)Nc1ccc(/N=C/c2ccc(Cl)cc2Cl)cc1`: the MIC turned out to be 12.5 µg/mL (≈ 31.2 µM) with Staphylococcus aureus, 12.5 µg/mL (≈ 31.2 µM) against Bacillus subtilis, 12.5 µg/mL (≈ 31.2 µM) in the data set on Escherichia coli and 25 µg/mL (≈ 62.4 µM) with Pseudomonas aeruginosa. Also, the IC50 in data set [1] was 30.4 µM. Moreover, in data set [2], the MHC was more than 10000 µg/mL.

On to `S=C(Nc1ccccc1)Nc1ccc(/N=C/c2ccc(Br)cc2)cc1`, for which the minimal inhibitory concentration (MIC) with Staphylococcus aureus turned out to be 50 µg/mL (≈ 122 µM); against Bacillus subtilis, 50 µg/mL (≈ 122 µM); against Escherichia coli, 25 µg/mL (≈ 60.9 µM); with Pseudomonas aeruginosa, 25 µg/mL (≈ 60.9 µM). In addition, it took 40.8 µM to reach half-maximal inhibition in data set [1] (IC50). Also, the MHC in data set [2] is more than 10000 µg/mL.

Consider `Fc1ccc(/C=N/c2ccc(NC(=S)Nc3ccccc3)cc2)cc1`, for which the MIC was found to be 25 µg/mL (≈ 71.5 µM) in the data set on Staphylococcus aureus, 50 µg/mL (≈ 143 µM) in the data set on Bacillus subtilis, 50 µg/mL (≈ 143 µM) against Escherichia coli and 50 µg/mL (≈ 143 µM) against Pseudomonas aeruginosa.

For `NC[C@H]1O[C@H](O[C@H]2[C@H](O)[C@@H](O[C@H]3O[C@H](CO)[C@@H](O)[C@H](N)[C@H]3O)[C@H](N)C[C@@H]2N)[C@H](N)[C@@H](O)[C@@H]1O` [BEKANAMYCIN], the minimal inhibitory concentration (MIC) was 3.13 µg/mL (≈ 6.47 µM) against Staphylococcus aureus, 0.39 µg/mL (≈ 0.807 µM) against Bacillus subtilis, 1.56 µg/mL (≈ 3.23 µM) against Escherichia coli and 3.13 µg/mL (≈ 6.47 µM) against Pseudomonas aeruginosa.

As to `O=[N+]([O-])c1ccccc1/C=N/c1ccc(NC(=S)Nc2ccccc2)cc1`, the MIC is 25 µg/mL (≈ 66.4 µM) with Staphylococcus aureus, 50 µg/mL (≈ 133 µM) against Bacillus subtilis, more than 100 µg/mL in the data set with Escherichia coli and more than 100 µg/mL against Pseudomonas aeruginosa.

Turning to `COc1cccc(/C=N/c2ccc(NC(=S)Nc3ccccc3)cc2)c1`, the MIC with Staphylococcus aureus turned out to be 50 µg/mL (≈ 138 µM); with Bacillus subtilis it was 25 µg/mL (≈ 69.2 µM); in the data set on Escherichia coli it was 50 µg/mL (≈ 138 µM); with Pseudomonas aeruginosa, 25 µg/mL (≈ 69.2 µM). The same compound showed an IC50 in data set [1] of 48.1 µM. Moreover, the MHC in data set [2] was more than 10000 µg/mL.

For `CC1(C)S[C@@H]2[C@H](NC(=O)Cc3ccccc3)C(=O)N2[C@H]1C(=O)O` [PENICILLIN G], the MIC with Staphylococcus aureus worked out at 6.25 µg/mL (≈ 18.7 µM); against Bacillus subtilis it was 1.56 µg/mL (≈ 4.67 µM); against Escherichia coli, 3.13 µg/mL (≈ 9.36 µM); in the data set with Pseudomonas aeruginosa, 6.25 µg/mL (≈ 18.7 µM).

`Oc1ccc(Cl)cc1/C=N/c1ccc(NC(=S)Nc2ccccc2)cc1`: the MIC turned out to be 12.5 µg/mL (≈ 32.7 µM) against Staphylococcus aureus, 12.5 µg/mL (≈ 32.7 µM) in the data set with Bacillus subtilis, 6.25 µg/mL (≈ 16.4 µM) in the data set on Escherichia coli and 6.25 µg/mL (≈ 16.4 µM) in the data set on Pseudomonas aeruginosa. Also, it took 12.8 µM to reach half-maximal inhibition in data set [1] (IC50). In addition, in data set [2], the MHC is more than 10000 µg/mL.

As for `Oc1ccc(Br)cc1/C=N/c1ccccc1NC(=S)Nc1ccccc1`, the MIC in the data set with Staphylococcus aureus, in the data set on Bacillus subtilis, against Escherichia coli and in the data set on Pseudomonas aeruginosa was more than 100 µg/mL throughout.

As for `S=C(Nc1ccccc1)Nc1ccc(/N=C/c2cccc(Br)c2)cc1`, the MIC in the data set on Staphylococcus aureus, in the data set on Bacillus subtilis, in the data set with Escherichia coli and with Pseudomonas aeruginosa was more than 100 µg/mL in each case.

On to `Oc1c(Br)cc(Br)cc1/C=N/c1ccc(NC(=S)Nc2ccccc2)cc1`, for which the MIC against Staphylococcus aureus, in the data set with Bacillus subtilis, in the data set with Escherichia coli and in the data set with Pseudomonas aeruginosa was more than 100 µg/mL throughout.

As for `Oc1ccc(Cl)cc1/C=N/c1ccccc1NC(=S)Nc1ccccc1`, the MIC against Staphylococcus aureus was found to be 6.25 µg/mL (≈ 16.4 µM); with Bacillus subtilis, 12.5 µg/mL (≈ 32.7 µM); against Escherichia coli, 3.13 µg/mL (≈ 8.2 µM); against Pseudomonas aeruginosa, 3.13 µg/mL (≈ 8.2 µM). The compound further had an IC50 in data set [1] of 9.5 µM. Moreover, the MHC in data set [2] was more than 10000 µg/mL.

Take `S=C(Nc1ccccc1)Nc1ccc(/N=C/c2ccc(Cl)cc2)cc1`: the MIC with Staphylococcus aureus was 6.25 µg/mL (≈ 17.1 µM); against Bacillus subtilis, 12.5 µg/mL (≈ 34.2 µM); with Escherichia coli, 6.25 µg/mL (≈ 17.1 µM); in the data set with Pseudomonas aeruginosa, 3.13 µg/mL (≈ 8.55 µM). In data set [1], this compound had an IC50 of 15.6 µM. In addition, the MHC in data set [2] is more than 10000 µg/mL.

With `O=[N+]([O-])c1ccc(/C=N/c2ccc(NC(=S)Nc3ccccc3)cc2)cc1`, the MIC in the data set with Staphylococcus aureus stood at 50 µg/mL (≈ 133 µM); in the data set with Bacillus subtilis it was 50 µg/mL (≈ 133 µM); in the data set with Escherichia coli, 25 µg/mL (≈ 66.4 µM); in the data set on Pseudomonas aeruginosa, 50 µg/mL (≈ 133 µM).

For the compound `Oc1ccccc1/C=N/c1ccc(NC(=S)Nc2ccccc2)cc1`, the MIC with Staphylococcus aureus was found to be 6.25 µg/mL (≈ 18 µM); with Bacillus subtilis, 25 µg/mL (≈ 72 µM); in the data set with Escherichia coli it was 12.5 µg/mL (≈ 36 µM); with Pseudomonas aeruginosa, 6.25 µg/mL (≈ 18 µM). In data set [1], this compound showed an IC50 of 28.7 µM. Moreover, the MHC in data set [2] was more than 10000 µg/mL.
